# Shown are actives, neighbours in structure and some others; about 2.3% of the full set was active somewhere.
# HIV Env fusion: HIV envelope-mediated fusion inhibition | HeLa-JRFL Env/CEM21 cell fusion, luciferase | inhibition, % at 12.3 µM | 360,000 compounds, 1.1% hits;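 active = mean replicate inhibition score of at least 50 and every replicate individually at or above 50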;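 note: 0% = plate neutral controls and 100% = maraviroc near 300 nM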
# Glyco luc inh: N-linked glycosylation inhibition. D54 ERlucT glycosylation luciferase reporter, 24 h; percent of 100 nM tunicamycin response. reporter increase, % at 12.5 µM. 360,000 compounds, 0.23% hits. AID 588692;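 active = mean luciferase reporter signal, scaled so untreated is 0 and the glycosylation-blocking control 100, at or above a set limit in every replicate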;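 note: luciferase carries N-glycosylation sites so blocking glycosylation raises the light; 0% = median of neutral control wells and 100% = median of 100 nM tunicamycin wells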
# Arrestin-AP2 inh: inhibitors of human beta-arrestin and AP2 interaction; FITC-arrestin peptide / GST-AP2 beads, flow cytometry; AP2 beta2 appendage carries R879A mutation; inhibition, % at 10 µM; 340,000 compounds, 0.31% hits; AID 504490;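 active = inhibition above a set limit, near 3 SD of compounds lacking own fluorescence, cut at about 54% in these data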;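 note: plate controls were DMSO wells for no effect and 5 µM unlabelled arrestin peptide for full effect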
#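 test system = AP2 appendage R879A on GSH beads | buffer or medium = PBS plus Tween 20 (0.05%) and BSA (0.1%) | incubation = 12 min plus 1 h, RT | detection = bead flow cytometry, FITC channel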
# PAX8 inh HTS: lowers PAX8-driven luciferase in RMG-I cells. RMG-I TPO-luciferase reporter, SteadyGlo, 24 h. AID 652154. inhibition, % at 12.6 µM. 360,000 compounds, 1.2% hits;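 active = mean replicate inhibition at least 60% with every replicate also reaching 60%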;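 note: luciferase light reporting Pax8 driven TPO promoter activity; plate controls were median of neutral control wells for no effect and mitoxantrone controls for full effect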
# Rtt109 HAT inh: inhibitors of Candida albicans Rtt109/Vps75 histone acetyltransferase; Q5AAJ8; purified Rtt109/Vps75, ThioGlo CoA-SH fluorescence, 4 h; inhibition, % at 34.9 µM; 330,000 compounds, 0.16% hits; AID 540336;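 active = inhibition of at least 50% in every replicate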
# Target sequence (Q5AAJ8 whole entry, looked up): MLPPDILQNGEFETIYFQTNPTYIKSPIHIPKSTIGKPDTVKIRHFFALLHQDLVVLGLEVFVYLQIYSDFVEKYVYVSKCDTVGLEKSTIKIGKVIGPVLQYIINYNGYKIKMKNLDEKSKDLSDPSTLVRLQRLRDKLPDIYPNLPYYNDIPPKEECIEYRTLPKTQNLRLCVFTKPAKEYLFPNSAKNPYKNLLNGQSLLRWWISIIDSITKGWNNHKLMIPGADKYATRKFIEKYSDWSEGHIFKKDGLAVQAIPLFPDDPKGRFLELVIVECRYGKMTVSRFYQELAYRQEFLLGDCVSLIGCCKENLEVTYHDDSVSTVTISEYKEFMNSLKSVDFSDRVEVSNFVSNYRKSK
# PfHsp90 yeast 2: inhibits growth of yeast expressing Plasmodium falciparum Hsp90 | S. cerevisiae expressing PfHsp90, BacTiter-Glo ATP, 48 h; yeast lacking PDR1 and PDR3 efflux regulators | inhibition, % at 9.4 µM | 310,000 compounds, 0.32% hits | AID 504621;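 active = every replicate shows inhibition above about 80%, whatever the replicate mean, limit read from the data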;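 note: 0% = DMSO neutral controls and 100% = 20 µM radicicol positive controls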
# Starred values were filed as active, the others as inactive; / = no result given; + = active, no number; [ ] = another dose, or the depositor's remark.
SMILES,HIV Env fusion,Glyco luc inh,Arrestin-AP2 inh,PAX8 inh HTS,Rtt109 HAT inh,PfHsp90 yeast 2
CCOC(=O)c1c(CSCc2ccccc2)oc2ccc(O)c(CN(C)C)c12,57.6*,-0.2,8.1,19.8,32.5,12.6
S=c1[nH]nc(-c2cc(-c3ccccc3)n[nH]2)n1/N=C/C(Br)=C/c1ccccc1,-44.2,32.2*,9.8,45.5,/,/
C[C@H]1CCCCO[C@@H](CN(C)C(=O)Nc2ccccc2)[C@@H](C)CN([C@@H](C)CO)C(=O)c2cc(NC(=O)Nc3ccc4c(c3)OCO4)ccc2O1,-6.2[16.7 µM],/,/,33.4,/,/
CCCNC(=O)N1C[C@@H](O)COC[C@@H]2O[C@H](CC(=O)NCc3ccc(Cl)c(Cl)c3)CC[C@H]21,5.5[16.7 µM],/,/,-4.8,/,/
COc1ccc2c(c1)[C@H]1[C@H](CO2)[C@H](c2ccccc2)[C@]2(C)C(=O)Nc3ccc(F)cc3C(=O)N12,28.9,51.4*,-3.0,13.0,0.4,-12.2
Cc1ccc(C)c(Cn2c(C(=O)OC(C)C)cc3c2ccn3C)c1,30.3,-2.4,-4.8,11.6,7.7,47.6
Cc1noc(C)c1S(=O)(=O)N(C)C[C@@H]1OCCCC[C@@H](C)Oc2ccc(NC(=O)Nc3cccc4ccccc34)cc2C(=O)N([C@H](C)CO)C[C@H]1C,14.2[16.7 µM],/,/,24.1,/,/
COC(=O)C1=C(C)N(CC2CC2)C(=O)N[C@H]1c1ccc(Br)cc1,77.5*,/,/,18.5,/,/
c1csc(C(c2nnnn2C2CCCCC2)N2CCCC3(CCCCC3)C2)c1 (centres undefined),114.6*,0.4,22.1,37.9,16.3,-30.6
CCOc1ccc(N2C(=O)CC(Sc3ccccc3C(=O)O)C2=O)c([N+](=O)[O-])c1 (centres undefined),-6.7,0.3,17.8,4.0,65.4*,47.7
COc1ccc(C(=O)NCCc2ccc(Cl)cc2)cc1S(=O)(=O)N1CCCCC1C (centres undefined),89.2*,-6.1,37.1,20.0,10.0,3.5
COC(=O)C(C)N(C(=O)c1cccc(Cl)c1)c1c(C)cccc1C (centres undefined),5.1,-1.5,-6.0,/,1.3,3.9
COc1ccc(NC(=O)Nc2ccc3c(c2)C(=O)N([C@@H](C)CO)C[C@H](C)[C@H](CN(C)S(=O)(=O)c2ccc(C)cc2)O3)cc1,78.5*[16.7 µM],/,/,-11.5,/,/
CC(=O)Nc1cc(-c2cccc(C(=O)NCCN(C)C)c2)cn2c(-c3cccc(C(F)(F)F)c3)cnc12,32.3,-7.9,/,106.4*,/,/
COc1ccc(OC(=O)N(C)C[C@H]2OCc3ccccc3-c3ccccc3C(=O)N([C@H](C)CO)C[C@H]2C)cc1,44.6[16.7 µM],/,/,10.4,/,/
C[C@@H]1CCCCO[C@H](CN(C)S(=O)(=O)c2ccc(F)cc2)[C@H](C)CN([C@@H](C)CO)C(=O)c2cc(NC(=O)C3CCCCC3)ccc2O1,-3.0[16.7 µM],/,/,38.0,/,/
C=C(C)c1nc(Oc2ccccc2)nc(Oc2ccccc2)n1,3.5,2.0,-15.2,97.3*,-0.7,-20.1
CC(C)C[C@H](CO)N(Cc1ccccc1)S(=O)(=O)N(Cc1ccccc1)[C@@H](CO)CC(C)C,108.7*,-9.2,11.6,42.1,1.1,-14.2
CC(C)NC(=O)N(C)C[C@@H]1OCCCC[C@@H](C)Oc2ccc(NC(=O)Nc3ccc(C(F)(F)F)cc3)cc2C(=O)N([C@@H](C)CO)C[C@@H]1C,18.3[16.7 µM],/,/,2.6,/,/
COCC(=O)Nc1ccc2c(c1)[C@H]1C[C@H](CC(=O)NCc3cccc(F)c3)O[C@H](CO)[C@H]1O2,7.4[16.7 µM],/,/,9.3,/,/
C[C@H]1CN([C@@H](C)CO)C(=O)CCCn2cc(nn2)CO[C@@H]1CN(C)CC1CCCCC1,-3.4[16.7 µM],/,/,/,/,/
COc1ccc2c(c1)[C@H]1[C@H](CO2)[C@H](c2ccccc2)[C@]2(C)C(=O)Nc3ccc(C)cc3C(=O)N12,-14.7,57.8*,32.5,-6.3,6.0,+
C[C@@H]1CN([C@H](C)CO)S(=O)(=O)c2ccc(-c3cncnc3)cc2O[C@H]1CN(C)Cc1ccncc1,-5.3[16.7 µM],/,/,/,/,/
Cc1ccc(S(=O)(=O)N[C@H]2CC[C@@H](CC(=O)NCc3ccc(Cl)c(Cl)c3)O[C@@H]2CO)cc1,22.7[16.7 µM],/,/,17.3,/,/
Cc1noc(C)c1S(=O)(=O)N(C)C[C@H]1OCCCC[C@H](C)Oc2ccc(NC(=O)Nc3ccc4c(c3)OCO4)cc2C(=O)N([C@@H](C)CO)C[C@@H]1C,59.9*[16.7 µM],/,/,-8.6,/,/
CCn1c([N+](=O)[O-])nc2c1c(=O)[nH]c(=O)n2C,1.3,9.1,-2.3,69.2*,/,-5.3

# High-throughput results from PubChem.
